Experiments:
[1] = biological target: T1, 5-hydroxytryptamine receptor 6 (Homo sapiens, UniProt P50406); assay: Inhibition of 5-HT stimulated cAMP production in HeLa cells expressing human 5-hydroxytryptamine 6 receptor; format: functional, cell-based
In short: (§1)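 Antagonist mode: cAMP production in HeLa cells stably transfected with the human 5-HT6 receptor was stimulated with 5-HT, and inhibition was measured across a range of ligand concentrations. IC50 and Imax each determined in triplicate.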

[2] = biological target: T1, 5-hydroxytryptamine receptor 6; assay: Maximum percentage agonism of cAMP production in HeLa cells expressing human 5-hydroxytryptamine 6 receptor; format: functional, cell-based
In short: (§2)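 cAMP production read out across a range of ligand concentrations in HeLa cells stably transfected with the human 5-HT6 receptor, ligand given alone as agonist. EC50 and Emax each determined in triplicate.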

[3] = biological target: T1, 5-hydroxytryptamine receptor 6; assay: Inhibition of [3H]LSD binding to human 5-hydroxytryptamine 6 receptor expressed in HeLa cells; format: cell-based
In short: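 Competition binding against [3H]-LSD on cloned human 5-HT6 receptors stably expressed in HeLa cells. Ki determined in triplicate; single-point lines are % inhibition at 1000 nM.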

[4] = biological target: T1, 5-hydroxytryptamine receptor 6; assay: Effective agonist concentration in cAMP release assay in HeLa cells expressing human 5-hydroxytryptamine 6 receptor; format: functional, cell-based; in short: as §2
[5] = biological target: T1, 5-hydroxytryptamine receptor 6; assay: Maximum percentage inhibition of 5-HT stimulated cAMP production in HeLa cells expressing 5-hydroxytryptamine 6 receptor; format: functional, cell-based; in short: as §1

T1 sequence (P50406 whole entry): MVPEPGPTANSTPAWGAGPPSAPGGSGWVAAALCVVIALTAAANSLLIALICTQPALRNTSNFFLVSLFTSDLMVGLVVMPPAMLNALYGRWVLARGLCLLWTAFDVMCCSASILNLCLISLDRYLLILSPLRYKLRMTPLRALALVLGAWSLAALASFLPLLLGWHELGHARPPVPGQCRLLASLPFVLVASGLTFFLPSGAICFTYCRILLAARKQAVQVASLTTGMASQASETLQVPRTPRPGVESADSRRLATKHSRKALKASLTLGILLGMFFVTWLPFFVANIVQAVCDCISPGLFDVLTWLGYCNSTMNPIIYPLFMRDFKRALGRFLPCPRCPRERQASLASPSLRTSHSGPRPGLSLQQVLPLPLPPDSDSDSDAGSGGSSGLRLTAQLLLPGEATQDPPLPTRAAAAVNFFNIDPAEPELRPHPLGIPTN

Structure (SMILES): CN1CCC[C@H]1Cc1c[nH]c2ccc(NS(=O)(=O)c3ccc(OC(F)(F)F)cc3)cc12
- IC50 [1]: 25.8 nM
- Emax [2]: 68%
- Ki [3]: 8 nM
- EC50 [4]: 180 nM
- Imax [5]: 85%

Structure (SMILES): CN1CCC[C@@H]1Cc1c[nH]c2ccc(NS(=O)(=O)c3cccc(C(F)(F)F)c3)cc12
- Emax [2]: 90%
- Ki [3]: 1 nM
- EC50 [4]: 3.2 nM

Structure (SMILES): CC(C)c1ccc(S(=O)(=O)Nc2ccc3[nH]cc(C[C@@H]4CCCN4C)c3c2)cc1
- IC50 [1]: 21.1 nM
- Ki [3]: 3 nM
- Imax [5]: 76%

Structure (SMILES): O=S(=O)(Nc1ccc2[nH]cc(C[C@H]3CCCN3)c2c1)c1cccc(Cl)c1
- Emax [2]: 92%
- Ki [3]: 2 nM
- EC50 [4]: 1 nM

Structure (SMILES): Cc1c(S(=O)(=O)Nc2ccc3[nH]cc(C[C@@H]4CCCN4C)c3c2)sc2ccc(Cl)cc12
- IC50 [1]: 1.1 nM
- Ki [3]: 2 nM
- Imax [5]: 91%

Structure (SMILES): CN1CCC[C@@H]1Cc1c[nH]c2ccc(NS(=O)(=O)c3ccc(I)cc3)cc12
- Emax [2]: 72%
- Ki [3]: 0.3 nM
- EC50 [4]: 2.7 nM

Structure (SMILES): CN1CCC[C@H]1Cc1c[nH]c2ccc(NS(=O)(=O)c3ccccc3Br)cc12
- IC50 [1]: 0.8 nM
- Ki [3]: 5 nM
- Imax [5]: 75%

Structure (SMILES): CN1CCC[C@@H]1Cc1c[nH]c2ccc(NS(=O)(=O)c3ccccc3)cc12
- Ki [3]: 1 nM

Structure (SMILES): CN1CCC[C@H]1Cc1c[nH]c2ccc(NS(=O)(=O)c3ccc(F)cc3Cl)cc12
- Ki [3]: 35 nM

Structure (SMILES): O=S(=O)(Nc1ccc2[nH]cc(C[C@H]3CCCN3)c2c1)c1ccccc1F
- Ki [3]: 4 nM

Structure (SMILES): COc1ccc(S(=O)(=O)Nc2ccc3[nH]cc(C[C@H]4CCCN4C)c3c2)cc1
- Emax [2]: 83%
- Ki [3]: 1 nM
- EC50 [4]: 2.2 nM

Structure (SMILES): CN1CCC[C@H]1Cc1c[nH]c2ccc(NS(=O)(=O)c3ccc4ccccc4c3)cc12
- IC50 [1]: 10.4 nM
- Ki [3]: 1 nM
- Imax [5]: 95%

Structure (SMILES): CN1CCC[C@@H]1Cc1c[nH]c2ccc(NS(=O)(=O)c3ccc4ccccc4c3)cc12
- Ki [3]: 1 nM

Structure (SMILES): CN1CCC[C@@H]1Cc1c[nH]c2ccc(NS(=O)(=O)c3ccc(C(F)(F)F)cc3)cc12
- Emax [2]: 85%
- Ki [3]: 0.4 nM
- EC50 [4]: 4.5 nM

Structure (SMILES): O=S(=O)(Nc1ccc2[nH]cc(C[C@H]3CCCN3)c2c1)c1ccc(F)cc1Cl
- Ki [3]: 9 nM

Structure (SMILES): O=S(=O)(Nc1ccc2[nH]cc(C[C@H]3CCCN3)c2c1)c1ccc(F)cc1F
- Emax [2]: 78%
- Ki [3]: 8 nM
- EC50 [4]: 5.2 nM

Structure (SMILES): O=S(=O)(Nc1ccc2[nH]cc(C[C@H]3CCCN3)c2c1)c1ccc(Br)cc1
- Ki [3]: 3 nM

Structure (SMILES): O=S(=O)(Nc1ccc2[nH]cc(C[C@H]3CCCN3)c2c1)c1ccc(Cl)cc1
- Emax [2]: 99%
- Ki [3]: 3 nM
- EC50 [4]: 4.5 nM

Structure (SMILES): O=S(=O)(Nc1ccc2[nH]cc(C[C@H]3CCCN3)c2c1)c1ccccc1
- Emax [2]: 73%
- Ki [3]: 4 nM
- EC50 [4]: 1.4 nM

Structure (SMILES): O=S(=O)(Nc1ccc2[nH]cc(C[C@H]3CCCN3)c2c1)c1ccc(I)cc1
- Ki [3]: 1 nM

Structure (SMILES): CN1CCC[C@@H]1Cc1c[nH]c2ccc(NS(=O)(=O)c3ccccc3F)cc12
- Emax [2]: 91%
- Ki [3]: 1 nM
- EC50 [4]: 1.3 nM

Structure (SMILES): CC(C)c1ccc(S(=O)(=O)Nc2ccc3[nH]cc(C[C@H]4CCCN4C)c3c2)cc1
- Ki [3]: 1 nM

Structure (SMILES): CN1CCC[C@H]1Cc1c[nH]c2ccc(NS(=O)(=O)c3ccccc3)cc12
- Ki [3]: 16 nM

Structure (SMILES): CN1CCC[C@H]1Cc1c[nH]c2ccc(NS(=O)(=O)c3cccc(Cl)c3)cc12
- Ki [3]: 11 nM

Structure (SMILES): O=S(=O)(Nc1ccc2[nH]cc(C[C@H]3CCCN3)c2c1)c1ccc(F)cc1
- Ki [3]: 4 nM

Structure (SMILES): CN1CCC[C@@H]1Cc1c[nH]c2ccc(NS(=O)(=O)c3ccc(Cl)c(Cl)c3)cc12
- Ki [3]: 1 nM

Structure (SMILES): CN1CCC[C@@H]1Cc1c[nH]c2ccc(NS(=O)(=O)c3ccc(OC(F)(F)F)cc3)cc12
- Emax [2]: 94%
- Ki [3]: 1 nM
- EC50 [4]: 2.9 nM

Structure (SMILES): Cc1noc(C)c1S(=O)(=O)Nc1ccc2[nH]cc(C[C@H]3CCCN3C)c2c1
- Emax [2]: 77%
- Ki [3]: 1 nM
- EC50 [4]: 0.8 nM

Structure (SMILES): O=S(=O)(Nc1ccc2[nH]cc(C[C@@H]3CCCN3)c2c1)c1ccc(F)cc1F
- Ki [3]: 131 nM

Structure (SMILES): COc1ccc(S(=O)(=O)Nc2ccc3[nH]cc(C[C@@H]4CCCN4C)c3c2)cc1
- Ki [3]: 34 nM

Structure (SMILES): CN1CCC[C@H]1Cc1c[nH]c2ccc(NS(=O)(=O)c3ccc(C(F)(F)F)cc3)cc12
- IC50 [1]: 21.6 nM
- Ki [3]: 10 nM
- Imax [5]: 78%

Structure (SMILES): CC(C)c1ccc(S(=O)(=O)Nc2ccc3[nH]cc(C[C@H]4CCCN4)c3c2)cc1
- Ki [3]: 1 nM

Structure (SMILES): O=S(=O)(Nc1ccc2[nH]cc(C[C@H]3CCCN3)c2c1)c1cccc(C(F)(F)F)c1
- Emax [2]: 77%
- Ki [3]: 4 nM
- EC50 [4]: 5.8 nM

Structure (SMILES): CN1CCC[C@H]1Cc1c[nH]c2ccc(NS(=O)(=O)c3cccc(C(F)(F)F)c3)cc12
- IC50 [1]: 14.1 nM
- Ki [3]: 12 nM
- Imax [5]: 78%

Structure (SMILES): CN1CCC[C@H]1Cc1c[nH]c2ccc(NS(=O)(=O)c3ccc(Cl)c(Cl)c3)cc12
- Ki [3]: 7 nM

Structure (SMILES): Cc1ccc(S(=O)(=O)Nc2ccc3[nH]cc(C[C@H]4CCCN4C)c3c2)cc1
- Emax [2]: 79%
- Ki [3]: 1 nM
- EC50 [4]: 1.3 nM

Structure (SMILES): O=S(=O)(Nc1ccc2[nH]cc(C[C@H]3CCCN3)c2c1)c1ccc(OC(F)(F)F)cc1
- Emax [2]: 86%
- Ki [3]: 5 nM
- EC50 [4]: 4.2 nM

Structure (SMILES): Cc1ccc(S(=O)(=O)Nc2ccc3[nH]cc(C[C@H]4CCCN4)c3c2)cc1
- Ki [3]: 4 nM

Structure (SMILES): O=S(=O)(Nc1ccc2[nH]cc(C[C@@H]3CCCN3)c2c1)c1ccc(Br)cc1
- Ki [3]: 57 nM

Structure (SMILES): CN1CCC[C@@H]1Cc1c[nH]c2ccc(NS(=O)(=O)c3ccc(F)cc3)cc12
- Emax [2]: 85%
- Ki [3]: 1 nM
- EC50 [4]: 1.1 nM

Structure (SMILES): CN1CCC[C@H]1Cc1c[nH]c2ccc(NS(=O)(=O)c3ccccc3Cl)cc12
- Ki [3]: 22 nM

Structure (SMILES): O=S(=O)(Nc1ccc2[nH]cc(C[C@@H]3CCCN3)c2c1)c1cccc(Cl)c1
- Ki [3]: 36 nM

Structure (SMILES): CN1CCC[C@H]1Cc1c[nH]c2ccc(NS(=O)(=O)c3ccc(Br)cc3)cc12
- IC50 [1]: 1.6 nM
- Ki [3]: 9 nM
- Imax [5]: 85%

Structure (SMILES): COc1ccc(Cl)cc1S(=O)(=O)Nc1ccc2[nH]cc(C[C@@H]3CCCN3C)c2c1
- Ki [3]: 24 nM

Structure (SMILES): O=S(=O)(Nc1ccc2[nH]cc(C[C@H]3CCCN3)c2c1)c1ccc(Cl)c(Cl)c1
- Ki [3]: 3 nM

From ChEMBL document CHEMBL1141169, “Discovery of 5-arylsulfonamido-3-(pyrrolidin-2-ylmethyl)-1H-indole derivatives as potent, selective 5-HT6 receptor agonists and antagonists” (J Med Chem, 2005)
